{"source": "paper PMC4636435", "about": "(Cell host & microbe, 2015)", "molecules": {"B1": {"name": "recombinant M49 protein (natural protein)", "chain": "AEKKVEAKVEVAENNVSSVARREKELYDQIADLTDKNGEYLERIGELEERQKNLEKLEHQSQVAADKHYQEQAKKHQEYKQEQEERQKNQEQLERKYQREVEKRYQEQLQKQQQLETEKQISEASRKSLSRDLEASREAKKKVEADLAALTAEHQKLKEEKQISDASRQGLSRDLEASREAKKKVEADLAALTAEHQKLKEEKQISDASRQGLSRDLEASREAKKKVEADLAEANSKLQALEKLNKELEEGKKLSEKEKAELQARLEAEAKALKEQLAKQAEELAKLKGNQTPNAKVAPQANRSRSAMTQQKRTLPST"}, "B2": {"name": "recombinant hCAP18, full-length human cathelicidin (natural protein)", "chain": "QVLSYKEAVLRAIDGINQRSSDANLYRLLDLDPRPTMDGDPDTPKPVSFTVKETVCPRTTQQSPEDCDFKKDGLVKRCMGTVTLNQARGSFDISCDKDNKRFALLGDFFRKSKEKIGKEFKRIVQRIKDFLRNLVPRTES"}, "B3": {"name": "hCAP18: full-length human cathelicidin precursor, recombinant, expressed from pET28a (protein)", "chain": "B2 chain", "modifications": "left off: His tag (from the vector pET28a), end not stated, state not stated"}}, "key": {"[1]": {"test_system": "cathelicidin", "details": "human cells; ref Liu et al., 2006; cited from earlier work"}, "[2]": {"test_system": "wild-type and Δemm1 GAS", "test": "Resistance of wild-type and Δemm1 GAS to antimicrobial peptides", "assay_type": "cell-based, Streptococcus pyogenes (group A Streptococcus)", "details": "serum-free DMEM with 10% THB, 24 h; for M1-dependent protection of GAS from killing by the peptide: wild-type vs. Δemm1 GAS", "outline": "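GAS M1T1 5448 and isogenic Δemm1 were grown overnight at 37°C, diluted 1:40 in Todd-Hewitt broth, grown statically at 37°C to OD600 0.400, then PBS-washed. 2×10^5 bacteria in serum-free DMEM with phenol red and 10% THB were exposed to cathelicidin- or defensin-family peptides. MIC was the lowest concentration preventing growth after 24 h. Means ± s.d., n=3; ≥3 independent experiments.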"}, "[3]": {"test_system": "human neutrophils", "test": "Neutrophil chemotaxis in transwell system", "assay_type": "cell-based", "details": "1 h, 37°C, n=3"}, "[4]": {"test_system": "recombinant M1 protein", "test": "Pulldown with His-tagged recombinant M1 as bait / blot", "assay_type": "binding, Streptococcus pyogenes (group A Streptococcus), M1T1"}, "[5]": {"biological_target": "LL-37, human cathelicidin antimicrobial peptide (human)", "test": "SPR"}, "[6]": {"biological_target": "T1, recombinant M49 protein (Streptococcus pyogenes (group A …, UniProt P16947 42-359))", "T1 sequence": "B1 chain", "test": "SPR"}, "[7]": {"test_system": "M1 protein", "test": "SPR", "assay_type": "binding, Streptococcus pyogenes (group A Streptococcus), M1T1", "details": "ratio of Kd M49 vs. M1, SPR"}, "[8]": {"test_system": "M1T1 GAS, wild-type vs. Δemm1", "test": "FACS detection of cathelicidin on bacterial surface", "assay_type": "cell-based, Streptococcus pyogenes (group A Streptococcus)", "details": "recombinant hCAP18, wild-type vs. Δemm1, anti-LL-37 antibody"}}, "note": "“Also recorded” adds a separate entry of the source.", "data": [{"molecule": "C=C1CC[C@H](O)C/C1=C/C=C1\\CCC[C@]2(C)[C@@H]([C@H](C)/C=C/[C@H](C)C(C)C)CC[C@@H]12", "note": "[vitamin D]", "values": [{"measurement": "induction of cathelicidin expression", "setting": "[1]", "result": "strongly induces cathelicidin expression"}]}, {"molecule": "KR-20: processed form of cathelicidin expressed by keratinocytes in human skin; de novo synthesis (Anaspec) (KRIVQRIKDFLRNLVPRTES)", "values": [{"measurement": "M1-dependent protection of GAS from killing by the peptide", "setting": "[2]", "result": "M1 protected GAS from killing"}]}, {"molecule": "N-formyl-Met-Leu-Phe [fMLP]", "values": [{"measurement": "stimulation of neutrophil chemotaxis", "setting": "[3]", "result": "stimulated robust chemotaxis of neutrophils"}]}, {"molecule": "mCRAMP: active murine form of cathelicidin; de novo synthesis (Anaspec) (ISRLAGLLRKGGEKIGEKLKKIGQKIKNFFQKLVPQPE)", "values": [{"measurement": "M1-dependent protection of GAS from killing by the peptide", "setting": "[2]", "result": "M1 protected GAS from killing"}, {"measurement": "binding and inhibition by M1 vs. M49", "setting": "[4]; statement in the in vivo section", "result": "M1 but not M49 binds and inhibits CRAMP"}]}, {"molecule": "recombinant M1 protein (from UniProt Q99XV0) (natural protein)", "values": [{"measurement": "Kd", "setting": "[5]", "result": 1.18, "unit": "µM"}]}, {"molecule": "B1", "values": [{"measurement": "Kd", "setting": "[5]", "result": 62.7, "unit": "µM"}]}, {"molecule": "B2", "values": [{"measurement": "Kd", "setting": "[6]", "result": 9.07, "unit": "µM"}]}, {"molecule": "B3", "values": [{"measurement": "stronger binding of M1 compared to M49 protein (from Kd)", "setting": "[7]", "result": 10, "unit": "fold"}, {"measurement": "antimicrobial activity", "setting": "[2]; wild-type and Δemm1 GAS", "result": "lacked antimicrobial activity"}, {"measurement": "major cathelicidin form pulled down by M1 from neutrophil lysate", "setting": "[4]; whole lysates from neutrophils, Western blot with anti-LL-37 antibody", "result": "the major cathelicidin form detected was uncleaved hCAP18"}, {"measurement": "binding to bacterial surface", "setting": "[8]", "result": "recombinant hCAP18 bound the GAS surface in an M1-dependent manner; also recorded: Δemm1 GAS binds significantly less hCAP18 than wild-type GAS"}]}]}
